These results are taken from ChEMBL document CHEMBL2321703, “Identification of novel D-amino acid oxidase inhibitors by in silico screening and their functional characterization in vitro” (J Med Chem, 2013).

Each structure is given as a SMILES string. The source made the active and inactive calls. The rule behind the calls is not given here.

Assay [1] concerns the target T1, D-amino-acid oxidase (Homo sapiens, UniProt P14920). Description: Inhibition of human recombinant N-terminal His-tagged DAO expressed in Escherichia coli BL21(DE3) using D-serine as substrate by colorimetric assay.
Assay [2] relates to HEK293. Briefly: Effect on L-alanine level in G418-resistant HEK293 cells at 83 uM by HPLC analysis relative to vehicle-treated control. It is filed as functional, cell-based. To be noted: Homo sapiens. An outline of the steps: (§1)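 293/NEO (empty-vector, G418-selected) or 293.HA-hDAO-24 (stable N-terminal HA-tagged human DAO) cells, 1 × 10^6 seeded, maintained in DMEM/10% FBS/800 μg/mL G418; next day fresh medium, compound or vehicle (5% DMSO solution) for 30 min, then 17 mM D-Ala for 24 h. Methanol extraction; D-/L-Ala by OPA/NAC derivatization HPLC with fluorescence; mean ± SD of three assays; Dunnett test vs vehicle.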

For the next assay, the target named is T2, D-aspartate oxidase (Homo sapiens, UniProt Q99489).
T2 sequence (Q99489 whole entry): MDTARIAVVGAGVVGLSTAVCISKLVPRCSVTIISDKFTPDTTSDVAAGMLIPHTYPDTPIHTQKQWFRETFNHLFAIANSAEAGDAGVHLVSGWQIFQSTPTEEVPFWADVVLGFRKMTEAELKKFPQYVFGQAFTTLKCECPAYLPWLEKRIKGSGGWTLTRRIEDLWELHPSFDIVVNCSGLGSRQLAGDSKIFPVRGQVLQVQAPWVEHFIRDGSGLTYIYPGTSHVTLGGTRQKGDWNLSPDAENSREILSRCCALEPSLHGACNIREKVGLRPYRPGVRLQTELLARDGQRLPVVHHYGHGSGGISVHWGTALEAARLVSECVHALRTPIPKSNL
Description: (§2) Inhibition of human recombinant N-terminal His-tagged DDO expressed in Escherichia coli BL21(DE3) using D-aspartate as substrate by colorimetric assay. An outline of the steps:
(§3)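 Purified enzyme (0.23–4.2 μg) with 10 mM D-Asp in air-saturated 40 mM sodium pyrophosphate pH 8.3, 23 U catalase, 60 μM FAD; 37 °C, 10 min; trichloroacetic acid stop; 2-oxo acid measured as 2,4-dinitrophenylhydrazone at A445.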

Assay [3] has as its target T3, D-aspartate oxidase (Homo sapiens) (UniProt Q99489).
T3 sequence (whole entry): T2 sequence (Q99489 whole entry)
The assay is described as §2. In a few lines:
as §3

In assay [4] the target is T1, D-amino-acid oxidase. Briefly: Binding affinity to human recombinant N-terminal His-tagged DAO expressed in Escherichia coli BL21(DE3) at 40 uM after 2 to 30 mins by absorption spectra analysis. To be noted: 200 uM, in the assay text read “at 200 uM” for “at 40 uM”. An outline of the steps:
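Purified enzyme at 1.7 μg/μL in 10 mM sodium pyrophosphate pH 8.3 with 2 mM EDTA, 5 mM 2-mercaptoethanol, 10% (v/v) glycerol; wavelength scans at 25 °C before and after compound addition (final 40 μM or 200 μM depending on compound), recorded at indicated times; binding inferred from perturbation of the absorption spectrum.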
Target sequence in this assay (P14920 whole entry, looked up): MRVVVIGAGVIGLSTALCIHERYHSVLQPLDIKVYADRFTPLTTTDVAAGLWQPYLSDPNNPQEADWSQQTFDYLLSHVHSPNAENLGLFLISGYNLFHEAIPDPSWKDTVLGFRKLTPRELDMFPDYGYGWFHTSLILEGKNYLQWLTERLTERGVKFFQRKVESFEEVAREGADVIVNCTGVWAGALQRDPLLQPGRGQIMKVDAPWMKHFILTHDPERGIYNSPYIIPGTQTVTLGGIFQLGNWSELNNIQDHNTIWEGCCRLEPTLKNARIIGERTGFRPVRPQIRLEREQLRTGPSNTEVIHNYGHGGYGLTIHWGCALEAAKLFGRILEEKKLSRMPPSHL

Assay [5] concerns the target T1, D-amino-acid oxidase. Briefly: Inhibition of human recombinant N-terminal His-tagged DAO expressed in Escherichia coli BL21(DE3) using D-alanine as substrate by Lineweaver-Burk plot analysis.
Target sequence in this assay (P14920 whole entry): as the sequence (P14920 whole entry, looked up) above
For assay [6], the target named is D-amino-acid oxidase (Homo sapiens, UniProt P14920, Y224A). Briefly: (§4) Inhibition of human recombinant N-terminal His-tagged DAO Y224A mutant expressed in Escherichia coli BL21(DE3) using D-alanine as substrate after 10 mins by Lineweaver-Burk plot analysis.
Sequence of D-amino-acid oxidase (Homo sapiens, UniProt P14920, Y224A) (P14920 whole entry Y224A): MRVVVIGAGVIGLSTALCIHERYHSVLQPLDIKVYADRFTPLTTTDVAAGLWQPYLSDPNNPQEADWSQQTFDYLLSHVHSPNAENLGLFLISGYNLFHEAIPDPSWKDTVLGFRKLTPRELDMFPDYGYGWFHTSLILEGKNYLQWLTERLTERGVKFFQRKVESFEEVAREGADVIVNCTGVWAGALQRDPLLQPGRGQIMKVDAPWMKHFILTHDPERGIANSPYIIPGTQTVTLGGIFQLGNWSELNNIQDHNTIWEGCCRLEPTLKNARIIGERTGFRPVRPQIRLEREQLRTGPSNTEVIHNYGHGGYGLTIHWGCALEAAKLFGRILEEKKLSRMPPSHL
The test system of assay [7] is D-amino-acid oxidase (Homo sapiens), P14920 [Y224A]. Described as §4.
Sequence of D-amino-acid oxidase (Homo sapiens), P14920 [Y224A] (P14920 whole entry Y224A): as above
Assay [8] relates to HEK293. Briefly: Effect on L-alanine level in G418-resistant HEK293 cells at 17 uM by HPLC analysis relative to vehicle-treated control. It is filed as functional, cell-based. To be noted: Homo sapiens. An outline of the steps:
as §1

Assay [9] deals with T1, D-amino-acid oxidase. Description: Inhibition of human recombinant N-terminal His-tagged DAO expressed in Escherichia coli BL21(DE3) using D-alanine as substrate by colorimetric assay.
In assay [10] the target is T1, D-amino-acid oxidase. Briefly: Competitive inhibition of human recombinant N-terminal His-tagged DAO expressed in Escherichia coli BL21(DE3) using D-alanine as substrate by Lineweaver-Burk plot analysis. In a few lines: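 Purified N-terminal His-tagged human DAO from E. coli BL21(DE3)pLysS. Colorimetric 2-oxo acid assay in air-saturated 40 mM sodium pyrophosphate pH 8.3 with catalase, 60 μM FAD and 0.5–40 mM D-Ala, 37 °C for 10 min. Stopped with TCA, derivatized with 2,4-dinitrophenylhydrazine, read at A445. Lineweaver–Burk plots; Ki confirmed by slope replot against inhibitor concentration. Three independent experiments.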
Target sequence in this assay (P14920 whole entry, looked up): as the sequence (P14920 whole entry, looked up) above

In assay [11] the target is D-amino-acid oxidase (Homo sapiens, UniProt P14920, Y224F). Briefly: (§5) Inhibition of human recombinant N-terminal His-tagged DAO Y224F mutant expressed in Escherichia coli BL21(DE3) using D-alanine as substrate after 10 mins by Lineweaver-Burk plot analysis.
Sequence of D-amino-acid oxidase (Homo sapiens, UniProt P14920, Y224F) (P14920 whole entry Y224F): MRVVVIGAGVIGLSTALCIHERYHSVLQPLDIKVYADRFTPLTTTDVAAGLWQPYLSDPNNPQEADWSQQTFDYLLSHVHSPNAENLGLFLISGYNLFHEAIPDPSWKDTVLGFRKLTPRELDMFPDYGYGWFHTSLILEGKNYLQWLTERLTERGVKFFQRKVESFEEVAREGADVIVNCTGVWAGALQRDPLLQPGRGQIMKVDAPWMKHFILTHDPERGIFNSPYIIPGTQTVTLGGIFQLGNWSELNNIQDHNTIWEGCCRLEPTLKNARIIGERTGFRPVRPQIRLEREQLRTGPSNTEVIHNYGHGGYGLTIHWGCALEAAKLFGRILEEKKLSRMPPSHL
The test system of assay [12] is D-amino-acid oxidase (Homo sapiens), P14920 [Y224F]. Described as §5.
Sequence of D-amino-acid oxidase (Homo sapiens), P14920 [Y224F] (P14920 whole entry Y224F): as above
Assay [13] concerns the target T1, D-amino-acid oxidase. Briefly: Inhibition of human recombinant DAO expressed in G418-resistant HEK293/NEO cells assessed as effect on D-alanine level at 83 uM incubated for 30 mins prior to D-alanine addition measured after 24 hrs by HPLC analysis relative to vehicle-treated control. It is filed as cell-based. In a few lines: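 HEK293 cells stably carrying HA-tagged human DAO (clone 293.HA-hDAO-24) or empty vector (293/NEO), seeded at 1 × 10^6. Next day, fresh medium and 83 μM compound or vehicle (5% DMSO solution) for 30 min, then 17 mM D-Ala for 24 h. Cells methanol-extracted; D-/L-Ala by OPA/NAC-derivatized HPLC. Three independent assays, Dunnett test vs vehicle.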
Target sequence in this assay (P14920 whole entry, looked up): as the sequence (P14920 whole entry, looked up) above

Assay [14] deals with HEK293/NEO. Description: Effect on L-alanine level in G418-resistant HEK293/NEO cells at 83 uM by HPLC analysis relative to vehicle-treated control. It is filed as functional, cell-based. Particulars: Homo sapiens. In a few lines: as §1
The target in assay [15] is T4, Serine racemase (Homo sapiens) (UniProt Q9GZT4).
T4 sequence (whole entry): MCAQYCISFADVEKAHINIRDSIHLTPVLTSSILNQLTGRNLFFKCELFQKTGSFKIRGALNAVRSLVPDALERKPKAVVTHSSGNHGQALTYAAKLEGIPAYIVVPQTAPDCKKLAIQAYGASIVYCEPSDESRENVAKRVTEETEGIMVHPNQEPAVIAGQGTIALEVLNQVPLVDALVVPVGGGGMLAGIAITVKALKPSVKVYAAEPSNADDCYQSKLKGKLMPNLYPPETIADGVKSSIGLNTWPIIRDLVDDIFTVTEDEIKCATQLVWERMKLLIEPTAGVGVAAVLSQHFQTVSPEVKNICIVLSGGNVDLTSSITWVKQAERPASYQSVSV
Description: (§6) Inhibition of human recombinant N-terminal His-tagged serine racemase expressed in Escherichia coli BL21(DE3) using L-serine as substrate after 10 mins by fluorescence assay. In a few lines: (§7)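 Purified enzyme (30 μg) in 40 mM Tris-HCl pH 8.0, 60 μM pyridoxal phosphate, 1 mM MgCl2, ATP, 1 mM dithiothreitol, 10 mM L-Ser, with compound; 37 °C, 10 min; methanol stop. D-Ser quantified by OPA/Boc-L-cysteine derivatization and reversed-phase HPLC fluorescence (ex 344, em 443 nm).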

In another assay the target is T5, Serine racemase (Homo sapiens, UniProt Q9GZT4).
T5 sequence (Q9GZT4 whole entry): T4 sequence (whole entry)
The assay is described as §6. An outline of the steps:
as §7

For assay [16], the target named is T1, D-amino-acid oxidase. Briefly: Binding affinity to human recombinant N-terminal His-tagged DAO expressed in Escherichia coli BL21(DE3) at 200 uM after 2 to 30 mins by absorption spectra analysis.
Target sequence in this assay (P14920 whole entry, looked up): as the sequence (P14920 whole entry, looked up) above
Assay [17] deals with HEK293/NEO. Briefly: Effect on L-alanine level in G418-resistant HEK293/NEO cells at 17 uM by HPLC analysis relative to vehicle-treated control. To be noted: Homo sapiens. It counts as functional, cell-based. An outline of the steps:
as §1

Assay [18] has as its target T1, D-amino-acid oxidase. Particulars: HEK293, 83 uM.
Target sequence in this assay (P14920 whole entry, looked up): as the sequence (P14920 whole entry, looked up) above

`Nc1ccc(-c2nnc(O)o2)cc1`: the IC50 on D-amino-acid oxidase [1] is above 10000 µM.

For the compound `O=C(O)c1cc2c(s1)CCC2`, the outcome with HEK293 [2], in the assay with HEK293 [8] and with HEK293/NEO [14] was inactive. For the same compound, the IC50 is above 10000 µM on D-aspartate oxidase, 28.5 µM at D-amino-acid oxidase [1], 59.8 µM on D-amino-acid oxidase [9] and 5280 µM on Serine racemase. The inhibition entry (in [3]; at D-amino-acid oxidase [1]; in assay [7]; on D-amino-acid oxidase [9]; in assay [12]; in assay [15]) was “Dose-dependent effect” throughout. Besides, on D-amino-acid oxidase [4], the result was Active. Also, the Ki at D-amino-acid oxidase [5] turned out to be 9.92 µM; at D-amino-acid oxidase [6], 4.59 µM; on D-amino-acid oxidase [11], 14.4 µM. In addition, the inhibition entry at D-amino-acid oxidase [10] is “Active”. For the same compound, the inhibition result on D-amino-acid oxidase [13] was “inactive”.

`O=C(O)c1cc2c([nH]1)CCCC2`: the IC50 at D-amino-acid oxidase [1] is above 100 µM.

With `CNCC(=O)c1ccc(O)c(O)c1` [ADRENALONE], on D-amino-acid oxidase [1], the IC50 was above 1000 µM.

Turning to `O=C(O)c1cn2ccccc2n1`, the IC50 at D-amino-acid oxidase [1] is above 2500 µM.

As for `O=C(O)c1ccc2cccnc2n1`, the IC50 on D-amino-acid oxidase [1] is above 10000 µM.

With `O=c1[nH]nc(-c2ccccc2)o1`, the IC50 was above 10000 µM on D-aspartate oxidase, 253 µM at D-amino-acid oxidase [1], 365 µM on D-amino-acid oxidase [9] and above 10000 µM at Serine racemase. For the same compound, the inhibition result (in [3]; at D-amino-acid oxidase [9]; in assay [15]) was “Dose-dependent effect” in each case.

On to `NC[C@H](O)c1ccc(O)c(O)c1` [NOREPINEPHRINE], for which the IC50 at D-amino-acid oxidase [1] is above 10000 µM.

For the compound `O=C(O)C(O)C(O)C(=O)O` (stereo not drawn), the half-maximal inhibitory concentration (IC50) was 3920 µM on D-aspartate oxidase, above 10000 µM on D-amino-acid oxidase [1] and 2820 µM at Serine racemase.

Take `Nc1cncc(C(=O)O)c1`: the IC50 at D-amino-acid oxidase [1] is above 2500 µM.

As to `O=C(O)[C@@H](O)[C@@H](O)C(=O)O`, the inhibition result in assay [3] and in assay [15] was “Dose-dependent effect” in each case.

As for `O=C(O)c1ccsc1`, the outcome on D-amino-acid oxidase [16] was Active. The result in the assay on HEK293 [2], in the assay with HEK293/NEO [17], in the assay on HEK293 [8] and in the assay with HEK293/NEO [14] was inactive. For the same compound, the IC50 is above 10000 µM at D-aspartate oxidase and 8210 µM on Serine racemase. For the same compound, the inhibition entry (in assay [3]; at D-amino-acid oxidase [1]; in assay [7]; at D-amino-acid oxidase [9]; in [12]; in [15]) was “Dose-dependent effect” each time. The inhibition result on D-amino-acid oxidase [10] and at D-amino-acid oxidase [18] was “Active” throughout. In addition, the inhibition entry on D-amino-acid oxidase [13] is “inactive”.

As for `O=C(O)C1=CN2CCN=C2C=C1`, the IC50 on D-amino-acid oxidase [1] is above 1000 µM.

Consider `Oc1cc(-c2ccccc2)no1`, for which the IC50 at D-amino-acid oxidase [1] was above 500 µM.

Turning to `CCc1cc(C(=O)O)sc1C`, the IC50 on D-aspartate oxidase was above 10000 µM; at D-amino-acid oxidase [1], 666 µM; on D-amino-acid oxidase [9], 1100 µM; at Serine racemase, 5720 µM. Further, the inhibition result (in [3]; at D-amino-acid oxidase [9]; in assay [15]) was “Dose-dependent effect” in each case.

`O=C(O)CC(=O)O` [MALONIC ACID]: the figures for the IC50 at D-aspartate oxidase, on D-amino-acid oxidase [1] and at Serine racemase were 1350 µM, above 10000 µM and 24.9 µM, respectively. Also, the inhibition entry in assay [3] and in assay [15] was “Dose-dependent effect” in each case. Further, on D-amino-acid oxidase [4], the result was inactive.

As for `Oc1nc(-c2ccccc2)no1`, the IC50 at D-amino-acid oxidase [1] was above 5000 µM.

Consider `O=C(O)c1cc2c(s1)CCCC2`, for which the IC50 is above 10000 µM at D-aspartate oxidase, 900 µM at D-amino-acid oxidase [1], 1450 µM at D-amino-acid oxidase [9] and 5010 µM on Serine racemase. The inhibition result (in [3]; on D-amino-acid oxidase [9]; in assay [15]) was “Dose-dependent effect” each time.

For `CCCc1cc(C(=O)O)sc1C`, the IC50 is above 10000 µM at D-aspartate oxidase, 1830 µM at D-amino-acid oxidase [1], 3720 µM on D-amino-acid oxidase [9] and 5160 µM at Serine racemase. Besides, the inhibition entry (in assay [3]; on D-amino-acid oxidase [9]; in assay [15]) was “Dose-dependent effect” in each case.

With `O=C(O)c1ccc[n+]([O-])c1` [OXINIACIC ACID], the 50% inhibitory concentration (IC50) at D-amino-acid oxidase [1] was above 2500 µM.

With `Cc1ccccc1-c1nnc(O)o1`, the 50% inhibitory concentration (IC50) was above 5000 µM at D-aspartate oxidase, 199 µM on D-amino-acid oxidase [1], 298 µM at D-amino-acid oxidase [9] and above 5000 µM on Serine racemase. Also, the inhibition result (in assay [3]; on D-amino-acid oxidase [1]; at D-amino-acid oxidase [9]; in assay [15]) was “Dose-dependent effect” each time.

Consider `C/C=C/C(=O)O` [CROTONIC ACID], for which the IC50 at D-aspartate oxidase was above 10000 µM; on D-amino-acid oxidase [1], 357 µM; at D-amino-acid oxidase [9], 598 µM; at Serine racemase, above 10000 µM. In addition, at D-amino-acid oxidase [1], the inhibition result was “Dose-dependent effect”.
